High-throughput results from PubChem.
CSC inhib = cancer stem cell inhibition; cancer stem cell-like cells viability, luminescence; 300,000 compounds, 1.1% hits; AID 2717; inhibition, % at 7.5 µM; in the data active means inhibition above about 75%; tested in HMLE shEcad cells
TMEM16A inh = inhibitors of mouse TMEM16A calcium-activated chloride channel; Q8BHY3; HEK293 TMEM16A/YFP iodide influx fluorescence, ionomycin; normalized B-score (activity score, 25-100; higher = stronger inhibition) at 10 µM; 310,000 compounds, 1.2% hits;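 active means ratio plate-corrected score three or more library SD toward inhibition, starting fluorescence score within five deviations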;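 further: score derived from kinetic fluorescence span divided by baseline fluorescence per well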
Target sequence (Q8BHY3 whole entry, looked up): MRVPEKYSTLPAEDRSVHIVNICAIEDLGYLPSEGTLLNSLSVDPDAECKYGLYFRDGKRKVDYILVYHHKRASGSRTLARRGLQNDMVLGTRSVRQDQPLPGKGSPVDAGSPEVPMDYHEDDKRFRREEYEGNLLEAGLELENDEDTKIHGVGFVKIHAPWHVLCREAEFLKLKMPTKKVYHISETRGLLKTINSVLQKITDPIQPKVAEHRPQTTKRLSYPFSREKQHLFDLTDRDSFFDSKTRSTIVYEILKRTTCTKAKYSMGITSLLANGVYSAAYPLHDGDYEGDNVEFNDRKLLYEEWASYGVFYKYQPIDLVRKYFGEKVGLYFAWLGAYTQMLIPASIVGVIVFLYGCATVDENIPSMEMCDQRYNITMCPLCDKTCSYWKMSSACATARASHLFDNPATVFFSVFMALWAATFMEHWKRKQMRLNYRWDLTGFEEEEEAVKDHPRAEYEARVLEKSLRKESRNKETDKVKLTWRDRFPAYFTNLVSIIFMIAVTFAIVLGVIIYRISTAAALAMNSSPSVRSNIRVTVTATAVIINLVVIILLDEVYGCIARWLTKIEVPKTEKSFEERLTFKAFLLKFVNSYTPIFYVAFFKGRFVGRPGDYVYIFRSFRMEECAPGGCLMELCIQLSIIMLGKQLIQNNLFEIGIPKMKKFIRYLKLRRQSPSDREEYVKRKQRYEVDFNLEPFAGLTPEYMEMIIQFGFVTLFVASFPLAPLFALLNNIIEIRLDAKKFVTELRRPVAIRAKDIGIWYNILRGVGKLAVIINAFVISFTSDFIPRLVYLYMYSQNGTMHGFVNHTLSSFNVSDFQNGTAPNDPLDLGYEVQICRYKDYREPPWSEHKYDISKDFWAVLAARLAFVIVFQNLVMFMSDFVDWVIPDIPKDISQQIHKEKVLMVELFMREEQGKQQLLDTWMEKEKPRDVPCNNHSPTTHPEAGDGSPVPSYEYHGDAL
ANO1 activ = activates or potentiates the mouse TMEM16A chloride channel; B-score at 10 µM; 340,000 compounds, 0.3% hits; HEK293 TMEM16A/YFP-H148Q/I152L, iodide quench fluorescence; active compounds read low; AID 623877;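 active means fluorescence-ratio B-score plate-corrected deviation score at least 3 library SD below zero, with starting fluorescence score within 5 deviations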;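 further: channel opened by trigger with iodide after compound preincubation; score built on the fluorescence ratio of max minus min over baseline; more negative score means more quench and so TMEM16A activation or potentiation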
MC4R ag barr = activates human MC4R beta-arrestin recruitment; activation, % at 8.9 µM; AID 540308; P32245; U2OS MC4R beta-arrestin complementation, luminescence; percent of melanotan II response, DMSO zero; 360,000 compounds, 0.98% hits;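 active means activation above a per-plate cutoff, the mean activation of sample wells on that plate plus 3 SD, cut at about 8% in these data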
Beta cell apopt = blocks beta cell apoptosis | INS-1E cytokine-induced death, ATP luminescence, 48 h; percent of positive-control rescue, neutral wells zero | 300,000 compounds, 0.8% hits | AID 435005 | protection from apoptosis, % (concentration not given with the values);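 active means Every replicate reaches about 75%, or at least half do and their mean reaches it too, limit read from the data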;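 further: 0% = cytokine-treated negative control wells and 100% = positive control rescue; higher means more ATP so stronger rescue from cytokine killing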
MC4R antag cAMP = blocks human MC4R cAMP signaling. P32245. MC4R-expressing cells, MTII-stimulated cAMP, LANCE TR-FRET. inhibition, % at 6.5 µM. 360,000 compounds, 0.48% hits. AID 540295;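 active means inhibition above its plate's cutoff, the mean of tested wells on that plate plus 3 SD, cut at about 29% in these data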;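 further: 0% = Melanotan II alone and 100% = Melanotan II plus saturating MCL0020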
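System: U2OS-MC4R stable cell line; Technique: Eu-cAMP/anti-cAMP TR-FRET, emission 671 nm; Repeats: single well per compound; Also added: Melanotan II; Dosing: one concentration, 6.5 µM nominal; Schedule: 30-min compound, 1-h challenge, 1-h detection, room temperature.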
* = called active by the depositor; i = inactive; nt = no result given. Rows were chosen to be rich in hits. Some 3.8% of all compounds tested hit in one or more screens of this group.

SMILES	CSC inhib	TMEM16A inh	ANO1 activ	MC4R ag barr	Beta cell apopt	MC4R antag cAMP
CCN(CC)CCCNC(=S)N1CCN(c2nc(-c3ccccc3)cs2)CC1	78.5*	i	i	3.5	nt	6.0
O=C1N/C(=N\N=C\c2ccc3ncccc3c2)SC1Cc1ccc(SC(F)F)cc1 (stereo unspecified)	-5.2	i	i	0.9	8.1	-0.1
Cc1ccc(CSc2ccc(-c3ccc4c(c3)OCO4)nn2)cc1	79.0*	i	i	3.6	-7.9	6.3
CCN(C(=O)C(C)Sc1nnc(-c2ccncc2)n1C)C1CCCCC1 (stereo unspecified)	-17.8	nt	i	-2.0	-0.1	0.0
Cc1ccc(CCC(=O)Nc2ccc(C#N)cc2)o1	-5.2	i	i	-0.5	nt	8.2
CCOc1ccc(N(C)c2ccc(/C=C3/SC(=S)NC3=O)cc2)cc1	97.3*	i	i	-1.5	1.0	-1.9
COc1ccc(-n2cc(-c3ccccc3)c3c(N4CCOCC4)ncnc32)cc1	102.4*	i	i	0.1	8.9	15.3
CCOC(=O)c1c(NC(NC(=O)C(C)C)C(Cl)(Cl)Cl)sc2c1CCC2 (stereo unspecified)	100.6*	i	i	2.8	5.3	20.6
COc1ccc(NS(=O)(=O)c2cccc(NC(=O)c3ccc(S(=O)(=O)N4CCCCCC4)cc3)c2)cc1	nt	i	i	-1.9	99.7*	7.4
CC(C)(C)C1CCc2c(sc(NC(=O)c3cc(C4CC4)on3)c2C#N)C1 (stereo unspecified)	56.9	i	i	0.3	15.5	-5.5
CC(C)=CCc1cc(-c2oc3cc(O)cc(O)c3c(=O)c2O)ccc1O	0.7	i	i	3.5	-8.3	-4.8
O=C(NC(=S)NC1C2CC3CC(C2)CC1C3)c1ccccc1 (stereo unspecified)	-4.7	i	-4.69*	5.3	-3.6	16.4
COc1ccc(C2=NCC(CSc3nccc(=O)[nH]3)S2)cc1 (stereo unspecified)	-13.8	i	i	1.2	-8.4	8.3
Nc1nc(-c2ccccn2)nc(N)c1Cc1ccc(Cl)cc1Cl	-10.2	i	i	-1.4	95.5*	2.1
O=C(O)c1ccc(CNC(=O)C2CCN(S(=O)(=O)c3ccc4c(c3)OCCO4)CC2)cc1	nt	nt	nt	1.7	nt	2.3
CN(C(=O)c1cccc(NC(=O)Cc2ccc(NC(=O)C3CCCN(C(=O)C4CCCCC4)C3)cc2)c1)C1CCCCC1 (stereo unspecified)	nt	nt	nt	1.2	nt	-3.3
O=C1C(Cc2ccccc2)S/C(=N/N=C/c2ccco2)N1c1ccccc1 (stereo unspecified)	1.6	i	i	8.4*	3.3	7.0
S=C(Nc1ccc(Cl)cc1Cl)Nc1ccccc1Oc1ccccc1	15.8	i	i	1.6	-6.7	1.0
O=C(O)c1ccc(Cl)c(S(=O)(=O)N(Cc2ccccc2)c2ccc(F)cc2)c1	95.7*	i	i	-0.8	3.2	3.2
CN(C)CCCN(C(=O)CCc1ccccc1)c1nc2ccc(Br)cc2s1	49.3	i	i	9.5*	14.3	1.4
CC(C)C[C@H](NC(=O)c1[nH]cnc1C(=O)N[C@H](C)c1ccccc1)C(=O)OC(C)(C)C	45.2	i	i	0.7	27.3	8.7
CC1=CC2=NC(=O)/C(=C\c3ccc(-c4cccc(Cl)c4)o3)C(=N)N2O1	-4.1	i	i	11.6*	4.7	-10.7
Cc1ccc(C(C)C)cc1NC(=O)Nc1ccc([N+](=O)[O-])cc1	88.9*	i	i	0.2	120.9*	22.3
O=C(N/N=C/c1c(O)ccc2ccccc12)c1ccc(CO)nc1	87.1*	i	i	-0.6	nt	3.7
CN(C)CCNC(=O)c1cc2c(s1)-c1ccc(Cl)cc1SC2	102.3*	i	i	11.5*	-8.5	-1.1
SMILES	CSC inhib	TMEM16A inh	ANO1 activ	MC4R ag barr	Beta cell apopt	MC4R antag cAMP
COc1ccc(NC(=O)CSc2nnnn2C2CC2)cc1S(=O)(=O)N1CCOCC1	nt	nt	i	1.0	-2.2	0.7
O=C(NC(=S)Nc1ccc(N2CCOCC2)cc1)c1ccco1	4.2	i	i	-0.4	2.3	2.1
Cc1ccc(C(C)C)c(OCCCNCc2cccnc2)c1	-3.5	i	i	0.0	3.8	5.9
O=[N+]([O-])c1cc(S(=O)(=O)Nc2cccc(C(F)(F)F)c2)ccc1-n1nnc2ccccc21	37.6	100*	i	1.1	0.9	-0.5
COc1ccc(CCN2C(=S)N(C)C(=O)C2CC(=O)Nc2ccc(OC)cc2)cc1 (stereo unspecified)	96.8*	i	i	-0.7	1.6	4.9
CCCCOc1ccc(C(=O)N/C(=C\c2ccc(OC)cc2)C(=O)OCc2ccco2)cc1	-1.3	i	i	-0.6	-1.9	5.6
Cc1cc2[nH]c3c4ccccc4nc(C)c3c2cc1C	nt	nt	i	23.6*	nt	15.4
COc1ccc(N(C(=O)CCl)C(C(=O)NC2CCCCC2)c2cccnc2)cc1 (stereo unspecified)	58.6	i	i	8.7*	-13.7	-4.2
O=C(Nc1cccc(C(=O)N2CCOCC2)c1)C1CCCC1	nt	nt	nt	-3.2	nt	14.8
CCCC(/C=C/c1ccc(OC(C)=O)cc1)=C1/c2ccccc2C(=O)N1c1ccccc1	112.0*	nt	i	0.2	-3.4	10.9
COc1ccc(NC(=O)Cn2c(CCC(=O)O)ccc2-c2ccccc2)cc1	-9.6	i	i	-0.7	2.2	16.1
CCCN(CCC)C(=O)CSc1nc2n[nH]c(C)c2c(=N)n1-c1ccc(OCC)cc1	-17.5	i	i	0.9	17.5	8.6
CC1(C(=O)NC2CCc3ccccc32)CCN1CCc1ccccc1 (stereo unspecified)	nt	nt	nt	8.6*	nt	2.7
O=C1C2CC3N1CCC31c3ccccc3-n3c1c2ccc3=O (stereo unspecified)	nt	nt	i	-0.6	nt	2.5
O=c1cc(-c2ccccc2)[nH]n1-c1ccc([N+](=O)[O-])cc1	138.4*	100*	i	-3.9	40.2	5.8
Cc1[nH]c2ccccc2c1C(=O)CSc1nc2ccccc2[nH]1	-12.3	i	i	1.6	-3.7	0.0
COc1cc(C(=S)N2CCOCC2)ccc1OC(=O)c1cccc(C)c1	-9.6	25*	i	-0.4	0.2	3.9
Cc1cccc(NC(=O)CCCCCN2C(=O)[C@@H]3Cc4ccccc4CN3C2=O)c1	-7.6	i	i	-2.8	-7.0	0.9
CN1CCN(c2ccc(NC(=O)c3ccc(-c4ccc(Br)cc4)o3)cc2)CC1	-15.0	i	i	10.9*	23.7	-0.5
Cc1ccc(S(=O)(=O)N2C[C@H]3C(=O)C[C@@H](c4ccccc4)N(S(=O)(=O)c4ccc(C)cc4)[C@H]3C[C@H]2c2ccc(Cl)cc2)cc1	nt	nt	nt	-1.5	nt	0.0
Cc1ccc(C2=CC(c3ccc(N(C)C)cc3)n3nnnc3N2)cc1 (stereo unspecified)	1.3	i	i	4.8	108.3*	11.2
O=c1[nH]c(=O)n(Cc2ccco2)c2c1C(C(F)(F)F)(C(F)(F)F)N=C(c1ccc(F)cc1)N2	30.9	i	i	-0.5	102.2*	3.6
Fc1ccc(C(c2ccc(F)cc2)N2CCN(C/C=C/c3ccccc3)CC2)cc1	98.7*	i	i	0.4	15.4	8.3
Cc1cc(C)nc(SCC(=O)N2CCCCC2)n1	-12.3	i	i	-0.3	-3.4	-0.5
